# Experimental data reported in ChEMBL document CHEMBL4513216, “Probing the Open Global Health Chemical Diversity Library for Multistage-Active Starting Points for Next-Generation Antimalarials” (ACS Infect Dis, 2020).
# Assay: Toxicity liver stage against HepG2, at 10uM
# Format: cell-based
# Design: test concentration 10 uM, cell line HepG2-A16-CD81EGFP
# Details: human, HepG2-A16-CD81EGFP cells; read-out: INHIBITION
# Summary of the method: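 Uninfected HepG2-A16-CD81EGFP cells, 3 × 10^3 per well, 1536-well, plated on prespotted compound at 10 μM final, parasite-free screening media added to match infected plates; puromycin 10 μM positive, DMSO 0.5% negative; run in parallel with 48 h PbLuc assay at 37 °C, 5% CO2; viability by CellTiter-Glo luminescence, normalized to controls.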
row,SMILES,cytotoxicity at 10 µM
1,Cc1nc[nH]c1CN1C[C@H]2CC[C@@H](C1)N(C(=O)CCc1cccnc1)C2,-14.2%
2,CCC(C)c1noc(C2CCN(C(=O)c3cccs3)CC2)n1 (stereo unspecified),-12.8%
3,CCNC(=O)c1nc2c(s1)CCCN2S(C)(=O)=O,-12.6%
4,Cc1ccc(CN2CCC3(CC2)CC3CN(C)Cc2cccnc2)o1 (stereo unspecified),-3.76%
5,COCCN1CC2(CCCN(c3ncnc4[nH]cnc34)C2)CCC1=O (stereo unspecified),-3.68%
6,Cc1cn2c(n1)CCC(NC(=O)c1ccc(S(C)(=O)=O)o1)C2 (stereo unspecified),-6.92%
7,COc1ccc(C(=O)Nc2ccccc2C(C)C)c(OC)n1,3.66%
8,COCCOc1ccc(NC(=O)C2CCCN(C(N)=O)C2)cn1 (stereo unspecified),-8.9%
9,CN1C(=O)CCc2cc(NC(=O)C3CC3)ccc21,0.696%
10,Cc1cccc(C(=O)Nc2cccc3c2C(=O)NC3)n1,1.14%
11,O=C1CN(C(=O)C2CN(c3cccc(F)c3)CCO2)CCN1 (stereo unspecified),5.37%
12,CCn1cnnc1CNC(=O)c1cc(Cl)ccc1F,-7.75%
13,CSc1ccccc1CC1CCCS(=O)(=O)C1 (stereo unspecified),2.26%
14,O=C1COC[C@H]([C@H](O)c2ccc(NC(=O)c3ccco3)cc2)N1,-2.33%
15,CNCc1ccc([C@@H]2CN(C(C)=O)C[C@H]2C(=O)N(C)C)cc1,3%
16,c1csc(-c2noc(CCCNC3CCc4ncnn4C3)n2)c1 (stereo unspecified),-1.36%
17,Cc1cc(N(C)CCN(C)C2CCCC2)n2nc(C)cc2n1,-6.09%
18,Cc1cccc(C2CCCCN2C(=O)CCCS(C)(=O)=O)c1C (stereo unspecified),4.96%
19,Cc1cc(CNC(=O)c2ccc(F)c(COCC3CC3)c2)no1,-0.429%
20,COc1cccc(OC)c1-c1ccnc2cc(CC(=O)N(C)C)nn12,-8.86%
21,COc1ccc(N2CCN(C(=O)CCn3nnnc3C)CC2(C)C)cc1,10.4%
22,Cc1nn(CC(C)C)c(N(C)C)c1CNCc1cc2ccccc2[nH]1,-2.77%
23,CNC(=O)c1ccc(C(=O)N2CCCC(n3ccnc3)C2)cn1 (stereo unspecified),-8.89%

row,SMILES,cytotoxicity at 10 µM
1,Nc1cc2c(nn1)CCN(C(=O)c1cccnc1Oc1ccccc1)C2,-11.6%
2,CS(=O)(=O)N1C[C@H]2CC[C@@H](C1)N(CCC(=O)NCc1ccccc1F)C2,-11%
3,N#CCCCN1CCCC1Cc1ccccc1 (stereo unspecified),-45.4%
4,CC(C)n1ccc(-c2cc(C(=O)N3CCN(C)CC3)c3ccccn23)n1,9.49%
5,O=S(=O)(Nc1ncccc1F)c1cc(Cl)cc2c1OCC2,1.6%
6,CC(C(=O)NCc1cccc(N2CCCC2=O)c1)S(C)(=O)=O (stereo unspecified),2.66%
7,CC(=O)N1CCOC(c2ccnc(N(C)C)n2)C1 (stereo unspecified),1.62%
8,CNc1cccc(C2CCCN(C(=O)c3cnccn3)C2)n1 (stereo unspecified),-19.2%
9,CN1CSC[C@H]1C(=O)N1CCN(Cc2cccc(Cl)c2)CC1,-4.28%
10,O=C(NCCc1cnccn1)c1ccc(S(=O)(=O)NC2CCC2)cc1,7.63%
11,CCC(CNC(=O)c1cc(CC(C)C)nn1C)N(C)CC (stereo unspecified),-5.99%
12,O=C(NCC1CC1)C1CN(C(=O)NC2CCCC2)Cc2cncn2C1 (stereo unspecified),-106%
13,Cn1cnnc1C1CCCN(C(=O)NCCNc2ccccn2)C1 (stereo unspecified),2.21%
14,O=C(CN1CCOCS1(=O)=O)NCCc1ccc(Cl)cc1,-5.14%
15,CCc1nc(CN2CCCN(C(=O)c3ccco3)CC2)cs1,5.03%
16,COCC(=O)NC[C@H]1C[C@@H]2CCN1C[C@@H]2CN1CCc2ccccc21,3.29%
17,CCOc1ccc(NC(C)C(=O)NCCc2cccs2)cc1CO (stereo unspecified),-6.79%
18,Cc1nc(C)n(CC2CCCN2CC(=O)Nc2cccnc2)n1 (stereo unspecified),2.04%
19,COCCN1CCO[C@@H]2CN(Cc3cc(OC)cc(OC)c3)C[C@@H]2C1,38.8%
20,O=C(c1cc(COc2ccc3c(c2)OCO3)[nH]n1)N1CCSCC1,-7.05%
21,O=C(Nc1ccccc1)c1n[nH]c(-n2cnnc2)n1,9.37%
22,O=C1NCCCC[C@@H]1Nc1ccc(-c2nc(C3CC3)no2)cn1,2.87%
23,c1ccc(-c2cnc(CNCC3CCCN3c3cccnn3)o2)cc1 (stereo unspecified),1.56%

row,SMILES,cytotoxicity at 10 µM
1,Fc1ccc(CNCCn2cccn2)cc1F,-8.01%
2,NC(=O)[C@H]1CCCN(c2nccc(-c3c[nH]nc3-c3cccnc3)n2)C1,-5.89%
3,Cn1nnc2cc(C(=O)NS(=O)(=O)c3ccc(F)cc3)ccc21,5.46%
4,COc1ccccc1C1CNC(=O)c2nc(-c3cn(C)nc3C)[nH]c2C1 (stereo unspecified),-1.07%
5,CSCC(=O)N1CCCC(CCC(=O)N(C)CCc2ccccn2)C1 (stereo unspecified),-3.09%
6,Cc1cc(C2CCCN2Cc2cc(=O)n(C)c(=O)n2C)on1 (stereo unspecified),-4.72%
7,Cc1cc(C)n(-c2cncc(N3CCN(C(=O)C(C)C)CC3)n2)n1,-2.9%
8,CN(C)CCCNC(=O)c1cc(-c2ccc3c(c2)CCO3)n[nH]1,-12.8%
9,CN(C)c1cncc(-c2ccnc3c2ccn3C)n1,5.51%
10,COC[C@H]1CCC[C@]12CN(C(=O)NCc1ccccc1)CCO2,-11.6%
11,CS(=O)(=O)Nc1ccn(Cc2ccc(Br)cc2)n1,10.9%
12,COCCN1CCN(Cc2ccc(C(C)=O)cc2)[C@H]2CS(=O)(=O)C[C@H]21,-0.571%
13,Cc1nc(CN(C)Cc2nc(-c3ccccc3)no2)co1,-1.86%
14,CN(C)CC1(O)CCCN(C(=O)c2ccccc2-n2cncn2)C1 (stereo unspecified),2.11%
15,CN(C)S(=O)(=O)N1CCCCC1CCc1ccc(O)cc1 (stereo unspecified),4.32%
16,COc1ccc(C2(C(=O)NC3CCc4nccn4C3)CCCC2)cc1 (stereo unspecified),4.48%
17,COc1ncccc1-c1cc(C(=O)NC2CC2)ccn1,-11.8%
18,COc1ccc(F)c(CN2CCCC3(CCN(C4CCOCC4)C3)C2)c1 (stereo unspecified),-1.48%
19,Cn1cnc(S(=O)(=O)N2CCCCc3ccccc32)c1,-4.62%
20,O=C(c1ccc(Cl)o1)N1CCCN(Cc2cscn2)CC1,-1.08%
21,COc1ccc2[nH]c(C(=O)NCC3(N)CCCC3)cc2c1,4.3%
22,CN(C)CCN(Cc1ccccn1)Cc1ccnn1C1CCCCO1 (stereo unspecified),1.6%
23,CC(C)CN1CC(c2nc(-c3ccc(F)cc3)c[nH]2)CC1=O (stereo unspecified),6.8%

row,SMILES,cytotoxicity at 10 µM
1,CC(=O)N1CC[C@H]2CC(=O)N(C3CC3)CC[C@H]2C1,-0.434%
2,Cc1nc(N(C)CCN(C)C)c2cnn(C)c2n1,4.63%
3,Cc1nc(C)n(C2CCCN(C(=O)c3ccccc3C)C2)n1 (stereo unspecified),1.59%
4,Cc1cc(C(=O)Nc2cc(C3CC3)n[nH]2)c2c(C)nn(C)c2n1,-2.14%
5,CC(C)COc1cncc(N2CCCN(c3ncccn3)CC2)n1,-2.38%
6,O=c1[nH]cnc2[nH]c(N3CCNCC3)nc12,-4.31%
7,O=C(c1ccsc1)N1CCC2(CC1)COCCN(Cc1ccncc1)C2,-89.6%
8,CCc1ccc(CNc2ccccc2CN2CCC(O)CC2)o1,4.34%
9,CCCNC(=O)Nc1ncc(-c2cccnc2)s1,3.11%
10,COC(=O)C1CCCCN1C(=O)c1cn(C/C=C/c2ccccc2)nn1 (stereo unspecified),3.98%
11,CCN1CCN(S(=O)(=O)c2cc(C)c(Cl)cc2Cl)CC1,-2.67%
12,CN(Cc1cscn1)C1CCCN(Cc2noc(C3CC3)n2)C1 (stereo unspecified),-2.77%
13,CN(C)C(=O)CCc1cncc(C2CCCN2Cc2ccccn2)n1 (stereo unspecified),-3.94%
14,COCCNC(=O)c1cc(S(=O)(=O)N2CCCCC2)cs1,-8.94%
15,CCC1CN(c2cnn(-c3ccccc3)c(=O)c2Cl)CCO1 (stereo unspecified),-17.4%
16,CCSCCn1cc(-c2nccs2)nn1,0.935%
17,COc1ccc2c(c1)CCN2Cc1nc2c(cnn2C)c(=O)[nH]1,-10.3%
18,CCN1CC(COc2ccccc2)Oc2ncccc2S1(=O)=O (stereo unspecified),-0.947%
19,CC1N(C)C(=O)COC12CCN(Cc1nccs1)CC2 (stereo unspecified),-124%
20,CCCC(=O)N1CCC2(CC1)CC(NC(C)=O)c1ccccc1O2 (stereo unspecified),5.08%
21,CCN1CC(c2ccccc2)CC2(CCN(Cc3ncc[nH]3)CC2)C1 (stereo unspecified),8.25%
22,CN(C)CCn1ccnc1C1CCN(C(=O)CCc2ccncc2)CC1,-9.67%
23,Cc1cccc(C)c1NC(=O)NCC1CCCN(C2CCOCC2)C1 (stereo unspecified),-5.95%

row,SMILES,cytotoxicity at 10 µM
1,CC1CCN(CCCNS(=O)(=O)Cc2ccccc2F)CC1,-8.79%
2,CSCC(=O)N1CCN(CC(O)C(C)(C)C)CC1 (stereo unspecified),-5.66%
3,COCCCN1CC2(CCN(C(=O)c3ccc(=O)n(C)c3)CC2)CC1=O,-9.69%
4,NCC(=O)N1CCCC(O)(CN2CCN(c3ccccc3)CC2)CC1 (stereo unspecified),-7.58%
5,O=C(O)c1cc(C=Cc2ccc3ccccc3c2)ncn1,-13.6%
6,CN(C)C(C(=O)N1CCN(S(N)(=O)=O)CC1)c1ccccc1F (stereo unspecified),0.199%
7,COc1cccc(CNC(=O)CC2CSc3ncc(C)c(=O)n32)c1 (stereo unspecified),10.4%
8,CCn1nc2ccc(S(=O)(=O)N3CCSCC3)cn2c1=O,2.4%
9,COc1ccccc1CN1C(=O)O[C@@H]2CN(CC3CC3)C[C@@H]21,1.35%
10,NS(=O)(=O)Cc1cccc(C(=O)N2CCCC(n3cccn3)C2)c1 (stereo unspecified),1.25%
11,CCc1noc(CN2CCCC(Cn3nc(C)nc3C)C2)n1 (stereo unspecified),-6.31%
12,COc1cccc(OCC2CCCN(C(=O)CCc3cc(O)no3)C2)c1 (stereo unspecified),0.611%
13,Cc1ccc(N2CCCC(NC(=O)Cc3csc(C)n3)C2=O)cc1 (stereo unspecified),-1.31%
14,CCn1nc(CNC(=O)C2CC(=O)N(C3CCCC3)C2)c2ccccc21 (stereo unspecified),-25.8%
15,CCc1ccc(C(=O)N2CCN(Cc3ccc(F)cc3)CC2)s1,13.4%
16,Cc1ccc(CN2CCCn3c(nc(Cn4ccnc4)cc3=O)C2)s1,4.24%
17,Cc1nccc([C@@H]2C[C@@H]3CCN(S(=O)(=O)N(C)C)C[C@H]3O2)n1,-3.38%
18,Cc1nc2n(n1)CC(Nc1ccnc(-c3ccccc3)n1)CC2 (stereo unspecified),3.43%
19,Cc1noc(C)c1CN1CCC2(CC1)CCN(C(=O)c1cscn1)C2,1.21%
